Data on 2 molecules can be found in article PMC4128068 (British Journal of Pharmacology, 2014).

The target in data set [1] is T1, volume-sensitive outwardly rectifying Cl− conductance (VSORC) (Mus musculus, UniProt Q80WG5).
T1 sequence (Q80WG5 1-810): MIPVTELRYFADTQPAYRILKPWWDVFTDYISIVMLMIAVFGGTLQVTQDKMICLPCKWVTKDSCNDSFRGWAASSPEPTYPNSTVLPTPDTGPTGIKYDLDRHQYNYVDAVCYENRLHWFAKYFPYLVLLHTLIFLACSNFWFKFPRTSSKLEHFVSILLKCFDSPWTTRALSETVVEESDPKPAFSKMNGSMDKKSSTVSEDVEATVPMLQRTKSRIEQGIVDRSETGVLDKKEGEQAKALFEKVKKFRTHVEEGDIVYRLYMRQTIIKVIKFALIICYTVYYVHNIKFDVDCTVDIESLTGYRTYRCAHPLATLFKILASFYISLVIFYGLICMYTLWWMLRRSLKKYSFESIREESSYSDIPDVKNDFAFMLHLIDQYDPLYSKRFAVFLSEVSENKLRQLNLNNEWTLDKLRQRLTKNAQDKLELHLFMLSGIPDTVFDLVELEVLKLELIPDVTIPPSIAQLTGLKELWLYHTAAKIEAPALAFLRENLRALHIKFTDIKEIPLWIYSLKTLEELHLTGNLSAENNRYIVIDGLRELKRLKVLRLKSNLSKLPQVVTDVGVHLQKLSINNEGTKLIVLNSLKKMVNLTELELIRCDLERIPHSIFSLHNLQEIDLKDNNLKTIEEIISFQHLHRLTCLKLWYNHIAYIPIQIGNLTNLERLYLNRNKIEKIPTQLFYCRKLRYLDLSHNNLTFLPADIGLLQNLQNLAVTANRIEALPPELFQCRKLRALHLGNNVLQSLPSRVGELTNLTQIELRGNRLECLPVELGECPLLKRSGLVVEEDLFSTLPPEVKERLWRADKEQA
It counts as cell-based. The settings on record: CFTR-expressing cells. A digest of the protocol:
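Ruptured whole-cell patch clamp on kidney cells. Pipette: 140 mM NMDGCl, 10 HEPES pH 7.4, 5 EGTA, 5 MgATP. VSORC was activated by switching from a mannitol-containing NMDGCl bath (320–330 mOsm) to a mannitol-free one (285–290 mOsm). Test compound (0.5–10 µM) was perfused after 3–4 min. Cells were held at −40 mV with 400 ms steps from −100 to +100 mV. Slopes (−100 to −60 and +60 to +100 mV) were normalised to the hypotonic maximum; 5–6 cells.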

Data set [2] deals with CFTR-like Cl− conductance (Mus musculus, UniProt P26361). Format: cell-based. In outline: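 Ruptured whole-cell patch clamp on cultured kidney DCT cells. CFTR current activated with forskolin (1–10 µM); once fully developed (3–4 min), test compound was perfused at rising concentrations (0.5, 1, 5, 10 µM). Holding potential −40 mV; eleven 400-ms steps from −100 to +100 mV in +20 mV increments. Current read 350 ms after pulse onset; mean ±SEM of six to eight cells.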

The subject of data set [3] is kidney PCT cells (CFTR-expressing). Put plainly: LIVE/DEAD cell viability/cytotoxicity assay. Format: cell-based, mouse. As to conditions: 24 h. In outline:
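Confluent mouse kidney PCT monolayers in 1% serum were exposed to the test compound (0.5–50 µM) for 24 h. Live cells were stained with calcein-AM (green) and dead cells with […] (red). Green and red pixels were quantified on three micrographs per well. Values were normalised to 100% live cells in controls, as means ±SEM of 3–6 experiments.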

Data set [4] deals with shark 'CFTR-like' protein. The settings on record: 25 µM; oocyte expression system; ref Stahl et al., 2012; cited from earlier work.
Data set [5] concerns kidney PCT cells (CFTR-expressing). The experiment in a line: MTT assay on CFTR-expressing cells. It counts as cell-based, mouse. The settings on record: 24 h.
A further data set concerns PS120 cells. The experiment in a line: MTT assay on non–CFTR-expressing cells. Format: cell-based, hamster. The settings on record: 24 h. In outline: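 PS120 cells in 1% serum were exposed to increasing test compound concentrations for 24 h. They were then incubated 1 h with 0.5 mg mL−1 MTT in phenol red-free DMEM:F12 with 5% serum at 37°C. Cells were lysed in 10% SDS/0.01 N HCl overnight and OD read at 562 nm. Values were normalised to vehicle, means (SEM) of eight experiments.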

Data set [6] deals with Ca2+-dependent Cl− conductance (CaCC). Put plainly: whole-cell patch-clamp, ionomycin-activated CaCC in CFTR-expressing kidney cells. Format: cell-based, mouse. In outline: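 Ruptured whole-cell patch clamp on kidney cells, with the NMDGCl pipette solution (5 EGTA, 5 MgATP, pH 7.4). CaCC was activated with 2 µM ionomycin, and test compound (1, 5, 10 µM) was perfused once current peaked. Cells were held at −40 mV with 400 ms steps from −100 to +120 mV. Slopes (+60 to +120 mV) were normalised to the uninhibited maximum; 5–6 cells. IC50 came from Hill fits.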

Another data set deals with human CFTR. As to conditions: 20 µM; oocyte expression system; ref Stahl et al., 2012; cited from earlier work.

pIC50: −log10 of the molar value.

Sequence of CFTR-like Cl− conductance (P26361 whole entry, the tested form may be a part): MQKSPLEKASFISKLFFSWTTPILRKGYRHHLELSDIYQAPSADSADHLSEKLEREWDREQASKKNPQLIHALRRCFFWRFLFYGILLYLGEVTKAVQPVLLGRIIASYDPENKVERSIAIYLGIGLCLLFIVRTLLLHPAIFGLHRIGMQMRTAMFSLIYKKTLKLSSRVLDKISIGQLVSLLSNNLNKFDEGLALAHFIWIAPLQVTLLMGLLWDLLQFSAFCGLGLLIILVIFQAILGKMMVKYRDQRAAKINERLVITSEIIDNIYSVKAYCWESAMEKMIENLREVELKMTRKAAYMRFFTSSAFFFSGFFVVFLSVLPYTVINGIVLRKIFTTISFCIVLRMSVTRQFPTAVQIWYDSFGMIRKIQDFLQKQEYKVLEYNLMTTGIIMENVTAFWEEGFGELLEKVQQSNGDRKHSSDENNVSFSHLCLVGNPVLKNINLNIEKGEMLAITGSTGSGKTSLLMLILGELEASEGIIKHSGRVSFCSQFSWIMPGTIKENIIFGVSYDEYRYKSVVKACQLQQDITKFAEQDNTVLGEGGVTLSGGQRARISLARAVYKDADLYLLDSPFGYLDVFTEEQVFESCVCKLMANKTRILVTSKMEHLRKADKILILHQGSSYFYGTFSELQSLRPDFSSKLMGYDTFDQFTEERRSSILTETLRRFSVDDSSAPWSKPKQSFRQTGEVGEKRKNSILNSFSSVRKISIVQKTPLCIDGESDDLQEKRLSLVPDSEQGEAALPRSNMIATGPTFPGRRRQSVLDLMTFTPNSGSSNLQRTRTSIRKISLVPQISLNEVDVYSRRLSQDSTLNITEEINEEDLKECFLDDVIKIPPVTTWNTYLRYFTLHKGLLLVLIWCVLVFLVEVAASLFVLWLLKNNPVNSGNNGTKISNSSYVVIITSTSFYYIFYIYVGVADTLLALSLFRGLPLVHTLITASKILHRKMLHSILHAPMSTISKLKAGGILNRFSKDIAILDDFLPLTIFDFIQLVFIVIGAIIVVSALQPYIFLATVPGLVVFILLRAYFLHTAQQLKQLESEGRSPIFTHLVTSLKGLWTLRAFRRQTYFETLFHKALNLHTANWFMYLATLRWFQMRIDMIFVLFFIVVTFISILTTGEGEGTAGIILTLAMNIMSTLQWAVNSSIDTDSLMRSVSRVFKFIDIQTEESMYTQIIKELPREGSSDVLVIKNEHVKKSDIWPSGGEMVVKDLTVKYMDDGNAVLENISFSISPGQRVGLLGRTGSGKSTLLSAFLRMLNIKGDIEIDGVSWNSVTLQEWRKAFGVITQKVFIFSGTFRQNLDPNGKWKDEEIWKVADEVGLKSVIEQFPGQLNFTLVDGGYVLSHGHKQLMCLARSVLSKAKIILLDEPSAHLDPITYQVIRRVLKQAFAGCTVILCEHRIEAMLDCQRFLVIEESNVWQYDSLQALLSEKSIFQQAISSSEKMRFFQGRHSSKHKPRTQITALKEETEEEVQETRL

In the case of `O=C(O)c1cc([N+](=O)[O-])ccc1NCCCc1ccccc1` [NPPB, 5-nitro-2-(3-phenylpropylamino)-benzoic acid], in data set [1] (100 µM, after CFTRinh-172), the “inhibition of the remaining fraction of the VSORC current” value was “completely inhibited”.
Regarding `O=C(O)c1ccc(C=C2SC(=S)N(c3cccc(C(F)(F)F)c3)C2=O)cc1` [CFTRinh-172, 3-[(3-trifluoromethyl)phenyl]-5-[(4-carboxyphenyl)methylene]-2-thioxo-4-thiazolidinone], the “inhibition of the CFTR conductance” value in data set [2] (5 µM) is on record as “full inhibition”. In data set [2] (forskolin-activated, tested 0.5, 1, 5, 10 µM), the “concentration of maximal inhibition of the CFTR-like current” value is recorded as 5 µM. Besides, in data set [1] (10 µM, negative and positive potentials), the “inhibition of VSORC” value is listed as about 50%. Further, in data set [1] (read-out: IC50 towards VSORC-mediated Cl− currents, either at negative or positive potentials), the negative-log IC50 (pIC50) is 4.92. Moreover, the “effect on VSORC conductance” value in data set [1] (up to 1 µM) is reported as “did not affect”. Further, the “effect on cell viability (live/dead labelling)” value was “induced cell death” in data set [3] (50 µM) and “no significant effect on cell viability” in data set [3] (1 to 20 µM). The “inhibition of shark 'CFTR-like' protein” value in data set [4] was 10%. Moreover, the “effect on cell viability (MTT)” value in data set [5] (20 µM and even 10 µM) was “marked effect”; in data set [5] (50 µM) it was “dramatic decrease of the cell viability”. Further, in the data set with PS120 cells, the “concentration decreasing cell viability (MTT)” value was 5 µM. The “inhibition of the CaCC” value in data set [6] (5 µM) is “no noticeable inhibition”. The “effect on the CaCC” value in data set [6] (up to 10 µM, ionomycin 2 µM) is listed as “did not affect”. The “inhibition of human CFTR” value in the data set with human CFTR was about 50%.
